Experimental data of several laboratories.
Compare with care: the assays were run in different laboratories.
Target: Serine/threonine-protein kinase 35 (STK35, Homo sapiens, UniProt Q8TDR2)

O=C(Nc1c[nH]nc1C(=O)NC1CCNCC1)c1cc(F)cc(F)c1  remaining binding (binding; competition with immobilised ligand; 1 µM): 100%
O=C(c1ccc(Nc2ncc(Cl)c(-c3ccc(Cl)s3)n2)cc1)N1CCC(N2CCCC2)CC1  remaining binding (binding; competition with immobilised ligand; 1 µM): 99%
COc1cnc(Nc2cccc(S(N)(=O)=O)c2)nc1N1CCN(c2ccccc2)CC1  remaining binding (binding; competition with immobilised ligand; 1 µM): 100%
C[C@@H](c1ccc(-n2cnc3c(N)ncnc32)cc1)N1CCc2nn(C)c(Cc3ccccc3)c2C1=O  remaining binding (binding; competition with immobilised ligand; 0.1 µM): 83%
CC1=C(C#N)[C@@H](c2ccc3[nH]nc(C)c3c2)C(C#N)=C(c2ccc(Cl)cc2)N1  remaining binding (cell-free assay; competition with immobilised ligand; 1 µM): 100%
C[C@@H]1CCN(c2nccc(-c3cnn4ncccc34)n2)C1  remaining binding (binding; 1 µM): 72%
c1cncc(-c2cccc(Nc3nccc(NC4CCCCC4)n3)c2)c1  remaining binding (binding; competition with immobilised ligand; 10 µM): 86%
CN(CCCC(F)(F)F)c1nccc(-c2cnn3ncccc23)n1  remaining binding (binding; 1 µM): 100%
COc1ncc2cc3ccccc3nc2c1C#N  remaining binding (cell-free assay; competition with immobilised ligand; 5 µM): 98%
COc1ccc2cc(OCC3(C(=O)O)CN(C(=O)c4ccc(F)cc4)C3)ccc2c1  remaining binding (cell-free assay; competition with immobilised ligand; 1 µM): 100%
COc1ccnn2ncc(-c3ccnc(N(C)C)n3)c12  remaining binding (binding; 1 µM): 95%
CCC(=O)N[C@H]1CC[C@@H](C(=O)N(C)c2ccc(-c3nc4ccccc4o3)cc2)C1  remaining binding (cell-free assay; competition with immobilised ligand; 1 µM): 88%
O=C(NCCCN1CCOCC1)c1ccc(Nc2nccc(-c3cc4ccccc4s3)n2)cc1  remaining binding (binding; competition with immobilised ligand; 1 µM): 92%
CN(C)C(=O)Cn1cc(-c2nc(C3(c4ccc(-c5cnc(N)nc5)cc4)CC3)no2)cn1  remaining binding (cell-free assay; competition with immobilised ligand; 1 µM): 94%
N[C@H]1CCN(c2nccc(-c3cnn4ncccc34)n2)C1  remaining binding (binding; 1 µM): 89%
Cc1nccc(COC(=O)N2C[C@@H]3[C@@H](CNC(=O)c4ccc5[nH]nnc5c4)[C@@H]3C2)n1  remaining binding (cell-free assay; competition with immobilised ligand; 1 µM): 83%
CN(C)c1nccc(-c2cnc3ncccn23)n1  remaining binding (binding; 1 µM): 100%
O=C(c1ccc(Nc2ncc(Cl)c(-c3cc4ccccc4s3)n2)cc1)N1CCC(N2CCCC2)CC1  remaining binding (binding; competition with immobilised ligand; 1 µM): 67%
CC1CCCN1c1nccc(-c2cnn3ncccc23)n1 (stereo not shown)  remaining binding (binding; 1 µM): 88%
Nc1ncc2c(n1)-c1c([nH]c3ccc(C#CC4CC4)cc13)CCCC2  remaining binding (binding; competition with immobilised ligand; 1 µM): 100%
Cn1nc(C(F)(F)F)cc1-c1cnc(N2CCc3cc(S(=O)(=O)Nc4c(F)cc(Cl)cc4F)cc(N4CCCC4=O)c32)nc1  remaining binding (cell-free assay; competition with immobilised ligand; 1 µM): 100%
Cc1cnn2ncc(-c3ccnc(N(C)C)n3)c2c1  remaining binding (binding; 1 µM): 100%
